Measured values reported in ChEMBL document CHEMBL1926550, “Synthesis and antibacterial activity of naphthyridone derivatives containing mono/difluoro-methyloxime pyrrolidine scaffolds” (2012).
In brackets after ≈: the same amount, converted by molar mass.

What follows are compounds tested on Enterococcus faecium (assay: Antibacterial activity against Enterococcus faecium 09-6 after 18 hrs by two fold serial dilution method). Conditions: 09-6, 18 h.
Format: functional
Method in brief: (§1)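 Agar two-fold serial dilution in melted Mueller-Hinton agar, final concentrations 128 down to 0.008 μg/mL. Plates inoculated with 10⁴ cfu and incubated at 35 °C for 18 h. MIC taken as the lowest concentration giving no visible growth on the plate.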

| Structure (SMILES) | MIC |
| --- | --- |
| NCC1CN(c2nc3c(cc2F)c(=O)c(C(=O)O)cn3-c2ccc(F)cc2F)C/C1=N\OCF (racemic) | 0.5 µg/mL (≈ 1.04 µM) |

Each compound was assayed on Staphylococcus aureus (assay: Antibacterial activity against methicillin-sensitive Staphylococcus aureus 10-2 after 18 hrs by two fold serial dilution method). Conditions: 10-2, 18 h.
Format: functional
Method in brief: as §1

| Structure (SMILES) | MIC |
| --- | --- |
| NCC1CN(c2nc3c(cc2F)c(=O)c(C(=O)O)cn3-c2ccc(F)cc2F)C/C1=N\OCF (racemic) | 4 µg/mL (≈ 8.34 µM) |

What follows are compounds tested on Pseudomonas aeruginosa (assay: Antibacterial activity against Pseudomonas aeruginosa 10-3 after 18 hrs by two fold serial dilution method). Conditions: 10-3, 18 h.
Format: functional
Method in brief: as §1

| Structure (SMILES) | MIC |
| --- | --- |
| NCC1CN(c2nc3c(cc2F)c(=O)c(C(=O)O)cn3-c2ccc(F)cc2F)C/C1=N\OCF (racemic) | 32 µg/mL (≈ 66.8 µM) |

Each compound was assayed on Staphylococcus aureus (assay: Antibacterial activity against methicillin-resistant Staphylococcus aureus 10-2 after 18 hrs by two fold serial dilution method). Conditions: 10-2, 18 h.
Format: functional
Method in brief: (§2)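 Agar two-fold serial dilution in melted Mueller-Hinton agar, 128 to 0.008 μg/mL. Plates inoculated with 10⁴ cfu, incubated 35 °C for 18 h. MIC taken as lowest concentration giving no visible growth on the plate.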

| Structure (SMILES) | MIC |
| --- | --- |
| NCC1CN(c2nc3c(cc2F)c(=O)c(C(=O)O)cn3-c2ccc(F)cc2F)C/C1=N\OCF (racemic) | 16 µg/mL (≈ 33.4 µM) |

These compounds were tested on Staphylococcus aureus (assay: Antibacterial activity against methicillin-sensitive Staphylococcus aureus 10-1 after 18 hrs by two fold serial dilution method). Conditions: 10-1, 18 h.
Format: functional
Method in brief: as §1

| Structure (SMILES) | MIC |
| --- | --- |
| NCC1CN(c2nc3c(cc2F)c(=O)c(C(=O)O)cn3-c2ccc(F)cc2F)C/C1=N\OCF (racemic) | 0.06 µg/mL (≈ 0.125 µM) |

These compounds were tested on Escherichia coli (assay: Antibacterial activity against Escherichia coli 10-1 after 18 hrs by two fold serial dilution method). Conditions: 10-1, 18 h.
Format: functional
Method in brief: as §1

| Structure (SMILES) | MIC |
| --- | --- |
| NCC1CN(c2nc3c(cc2F)c(=O)c(C(=O)O)cn3-c2ccc(F)cc2F)C/C1=N\OCF (racemic) | 128 µg/mL (≈ 267 µM) |

Each compound was assayed on Staphylococcus aureus (assay: Antibacterial activity against methicillin-sensitive Staphylococcus aureus 10-6 after 18 hrs by two fold serial dilution method). Conditions: 10-6, 18 h.
Format: functional
Method in brief: as §1

| Structure (SMILES) | MIC |
| --- | --- |
| NCC1CN(c2nc3c(cc2F)c(=O)c(C(=O)O)cn3-c2ccc(F)cc2F)C/C1=N\OCF (racemic) | 0.125 µg/mL (≈ 0.261 µM) |

The compounds below were run on Staphylococcus epidermidis (assay: Antibacterial activity against methicillin-sensitive Staphylococcus epidermidis 10-2 after 18 hrs by two fold serial dilution method). Conditions: 10-2, 18 h.
Format: functional
Method in brief: as §1

| Structure (SMILES) | MIC |
| --- | --- |
| NCC1CN(c2nc3c(cc2F)c(=O)c(C(=O)O)cn3-c2ccc(F)cc2F)C/C1=N\OCF (racemic) | 32 µg/mL (≈ 66.8 µM) |

Each compound was assayed on Enterococcus faecium (assay: Antibacterial activity against Enterococcus faecium 09-4 after 18 hrs by two fold serial dilution method). Conditions: 09-4, 18 h.
Format: functional
Method in brief: as §1

| Structure (SMILES) | MIC |
| --- | --- |
| NCC1CN(c2nc3c(cc2F)c(=O)c(C(=O)O)cn3-c2ccc(F)cc2F)C/C1=N\OCF (racemic) | 0.5 µg/mL (≈ 1.04 µM) |

These compounds were tested on Enterococcus faecium (assay: Antibacterial activity against Enterococcus faecium 09-1 after 18 hrs by two fold serial dilution method). Conditions: 09-1, 18 h.
Format: functional
Method in brief: as §1

| Structure (SMILES) | MIC |
| --- | --- |
| NCC1CN(c2nc3c(cc2F)c(=O)c(C(=O)O)cn3-c2ccc(F)cc2F)C/C1=N\OCF (racemic) | 64 µg/mL (≈ 134 µM) |

Each compound was assayed on Pseudomonas aeruginosa (assay: Antibacterial activity against Pseudomonas aeruginosa 10-2 after 18 hrs by two fold serial dilution method). Conditions: 10-2, 18 h.
Format: functional
Method in brief: as §1

| Structure (SMILES) | MIC |
| --- | --- |
| NCC1CN(c2nc3c(cc2F)c(=O)c(C(=O)O)cn3-c2ccc(F)cc2F)C/C1=N\OCF (racemic) | > 128 µg/mL |

Each compound was assayed on Staphylococcus epidermidis (assay: Antibacterial activity against methicillin-resistant Staphylococcus epidermidis 10-1 after 18 hrs by two fold serial dilution method). Conditions: 10-1, 18 h.
Format: functional
Method in brief: as §2

| Structure (SMILES) | MIC |
| --- | --- |
| NCC1CN(c2nc3c(cc2F)c(=O)c(C(=O)O)cn3-c2ccc(F)cc2F)C/C1=N\OCF (racemic) | 4 µg/mL (≈ 8.34 µM) |

The compounds below were run on Enterococcus faecium (assay: Antibacterial activity against Enterococcus faecium 09-5 after 18 hrs by two fold serial dilution method). Conditions: 09-5, 18 h.
Format: functional
Method in brief: as §1

| Structure (SMILES) | MIC |
| --- | --- |
| NCC1CN(c2nc3c(cc2F)c(=O)c(C(=O)O)cn3-c2ccc(F)cc2F)C/C1=N\OCF (racemic) | 64 µg/mL (≈ 134 µM) |

The compounds below were run on Enterococcus faecium (assay: Antibacterial activity against Enterococcus faecium 09-2 after 18 hrs by two fold serial dilution method). Conditions: 09-2, 18 h.
Format: functional
Method in brief: as §1

| Structure (SMILES) | MIC |
| --- | --- |
| NCC1CN(c2nc3c(cc2F)c(=O)c(C(=O)O)cn3-c2ccc(F)cc2F)C/C1=N\OCF (racemic) | 64 µg/mL (≈ 134 µM) |

What follows are compounds tested on Pseudomonas aeruginosa (assay: Antibacterial activity against Pseudomonas aeruginosa 10-1 after 18 hrs by two fold serial dilution method). Conditions: 10-1, 18 h.
Format: functional
Method in brief: as §1

| Structure (SMILES) | MIC |
| --- | --- |
| NCC1CN(c2nc3c(cc2F)c(=O)c(C(=O)O)cn3-c2ccc(F)cc2F)C/C1=N\OCF (racemic) | 4 µg/mL (≈ 8.34 µM) |

Each compound was assayed on Staphylococcus aureus (assay: Antibacterial activity against Staphylococcus aureus ATCC 25923 after 18 hrs by two fold serial dilution method). Conditions: ATCC 25923, 18 h.
Format: functional
Method in brief: as §1

| Structure (SMILES) | MIC |
| --- | --- |
| NCC1CN(c2nc3c(cc2F)c(=O)c(C(=O)O)cn3-c2ccc(F)cc2F)C/C1=N\OCF (racemic) | 0.25 µg/mL (≈ 0.521 µM) |

Each compound was assayed on Streptococcus pneumoniae (assay: Antibacterial activity against Streptococcus pneumoniae 10-1 after 18 hrs by two fold serial dilution method). Conditions: 10-1, 18 h.
Format: functional
Method in brief: as §1

| Structure (SMILES) | MIC |
| --- | --- |
| NCC1CN(c2nc3c(cc2F)c(=O)c(C(=O)O)cn3-c2ccc(F)cc2F)C/C1=N\OCF (racemic) | 0.125 µg/mL (≈ 0.261 µM) |

What follows are compounds tested on Staphylococcus aureus (assay: Antibacterial activity against methicillin-resistant Staphylococcus aureus 10-4 after 18 hrs by two fold serial dilution method). Conditions: 10-4, 18 h.
Format: functional
Method in brief: as §2

| Structure (SMILES) | MIC |
| --- | --- |
| NCC1CN(c2nc3c(cc2F)c(=O)c(C(=O)O)cn3-c2ccc(F)cc2F)C/C1=N\OCF (racemic) | 64 µg/mL (≈ 134 µM) |

The compounds below were run on Staphylococcus aureus (assay: Antibacterial activity against methicillin-sensitive Staphylococcus aureus 10-5 after 18 hrs by two fold serial dilution method). Conditions: 10-5, 18 h.
Format: functional
Method in brief: as §1

| Structure (SMILES) | MIC |
| --- | --- |
| NCC1CN(c2nc3c(cc2F)c(=O)c(C(=O)O)cn3-c2ccc(F)cc2F)C/C1=N\OCF (racemic) | 0.125 µg/mL (≈ 0.261 µM) |
